Blank lines part the entries; values can stand above or below the molecule they belong to. Activity calls are given as the source filed them. No cut-off for these calls is given here.
Assays:
[1] = biological target: Tyrosine-protein kinase ABL1 (Homo sapiens) (UniProt P00519); test: Inhibition of human recombinant GST-fused ABL expressed in baculovirus expression system using poly-Glu-Tyr (4:1) as substrate measured after 10 mins in presence of gamma-[33P]-ATP by scintillation counting analysis
Outline: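 GST-fused kinase domains were expressed in baculovirus and purified on glutathione-Sepharose. 10 min at ambient temperature, stopped with EDTA. Filter binding and scintillation counting. IC50 by linear regression of percent inhibition.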

[2] = Half life in OFA rat at 25 mg/kg, po measured upto 24 hrs by HPLC/UV analysis; assay type: ADME, organism-based; details: in vivo
Outline: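 Female OFA rats, femoral artery/vein catheterized and recovered 96 h. Oral gavage of a micronized suspension in 0.5 % carboxymethyl cellulose at 25 or 3 mg/kg. Bioavailability taken against femoral-vein iv dosing. Plasma sampled 5 min–24 h (9 time points).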

[3] = system: BN472 cell; test: Induction of apoptosis in rat BN472 cell implanted in Brown-Norway rat assessed as effect on caspase 3 level at 3 mg/kg, po qd measured upto 14 days by microscopic analysis; assay type: functional, organism-based; details: time <= 14.0 day
Outline: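 BN472 fragments were grown in mammary fat pads of female Brown-Norway rats and dosed orally for 14 days. Hoechst dye was given i.v. 2 min before sacrifice. Excised tumors were cut as 10 micron frozen sections, blocked with 10 % normal goat serum/0.1 % Triton X-100 and stained with rabbit anti-rat caspase 3 (1:10), then a TRITC or FITC secondary. Read by fluorescence microscopy.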

[4] = Antitumor activity against rat BN472 cell implanted in Brown-Norway rat assessed as T/C ratio at 1 mg/kg, po qd measured upto 14 days; assay type: functional; details: time <= 14 day
Outline: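 Female Brown-Norway rats (160-180 g) given 3 mm³ BN472 tumor fragments in mammary fat pads; at about 200 mm², randomized into groups of 7-8 and dosed orally with compound or PEG300 vehicle over 14 days; tumor growth followed, T/C computed; significance by 2-way RM-ANOVA.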

[5] = Half-life in OFA rat at 1 mg/kg, iv measured upto 24 hrs by HPLC/UV analysis; assay type: ADME, organism-based; details: in vivo
Outline: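 Catheters were placed in the femoral artery and vein of female OFA rats, followed by 96 h recovery. IV doses went into the femoral vein: 2.5 mg/kg in ethanol/dimethylisosorbide/PEG400/5 % glucose (10/15/35/40), or 1 mg/kg in NMP/PEG200 (30:70). Plasma samples at 5, 15, 30 min and 1, 2, 4, 6, 8, 24 h. Parameters reported over 24 h. n=2–4.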

[6] = system: B16-BL6; test: Antitumor activity against mouse B16-BL6 cells implanted in C57BL/6jNpa mouse assessed as primary tumor growth inhibition by measuring T/C ratio at 1 mg/kg, po qd started on day 7 post implantation measured after 21 days; details: time 7-21 day

Sequence of Tyrosine-protein kinase ABL1 (Homo sapiens) (P00519 whole entry, the tested form may be a part): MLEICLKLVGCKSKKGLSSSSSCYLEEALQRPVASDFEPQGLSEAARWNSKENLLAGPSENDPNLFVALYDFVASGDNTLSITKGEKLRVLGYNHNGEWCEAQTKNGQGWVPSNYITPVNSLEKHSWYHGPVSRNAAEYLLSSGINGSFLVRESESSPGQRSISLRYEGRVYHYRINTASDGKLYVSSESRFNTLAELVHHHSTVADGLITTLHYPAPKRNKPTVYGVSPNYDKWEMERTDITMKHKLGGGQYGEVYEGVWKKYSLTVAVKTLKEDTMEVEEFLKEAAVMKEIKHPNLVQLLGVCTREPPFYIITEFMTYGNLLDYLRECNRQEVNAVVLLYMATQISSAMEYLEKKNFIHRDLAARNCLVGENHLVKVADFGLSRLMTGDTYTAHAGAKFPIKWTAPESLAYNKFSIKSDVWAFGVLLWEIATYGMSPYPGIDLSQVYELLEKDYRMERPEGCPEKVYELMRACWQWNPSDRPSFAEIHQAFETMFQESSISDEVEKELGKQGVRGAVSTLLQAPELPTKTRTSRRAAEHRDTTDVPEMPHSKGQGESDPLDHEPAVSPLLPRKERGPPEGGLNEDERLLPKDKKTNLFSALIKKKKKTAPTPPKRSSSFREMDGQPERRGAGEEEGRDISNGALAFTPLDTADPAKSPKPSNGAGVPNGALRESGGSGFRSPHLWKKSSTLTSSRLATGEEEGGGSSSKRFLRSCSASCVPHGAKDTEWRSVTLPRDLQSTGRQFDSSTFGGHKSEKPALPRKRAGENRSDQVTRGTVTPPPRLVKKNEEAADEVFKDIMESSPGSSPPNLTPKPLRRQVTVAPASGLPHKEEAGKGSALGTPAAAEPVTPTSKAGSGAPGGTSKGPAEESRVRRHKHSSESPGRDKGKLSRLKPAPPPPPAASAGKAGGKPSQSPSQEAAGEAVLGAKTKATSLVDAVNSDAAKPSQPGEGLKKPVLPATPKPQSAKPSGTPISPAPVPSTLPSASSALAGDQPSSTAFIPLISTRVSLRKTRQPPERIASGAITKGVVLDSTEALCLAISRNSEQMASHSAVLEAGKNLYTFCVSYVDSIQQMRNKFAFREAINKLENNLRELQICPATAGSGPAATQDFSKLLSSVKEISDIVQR

inhibition [1]: Active
half-life [2]: 2 h
Structure (SMILES): Nc1nccc(Oc2ccc3c(C(=O)Nc4cccc(C(F)(F)F)c4)cccc3c2)n1

Structure (SMILES): Nc1nccc(Oc2ccc3c(C(=O)Nc4ccc(F)c(C(F)(F)F)c4)cccc3c2)n1
Activity [3]: Active
T/C [4]: 0.028

half-life [5]: 2.5 h
Structure (SMILES): O=C(Nc1cccc(C(F)(F)F)c1)c1cccc2cc(Oc3cc(CO)ncn3)ccc12 [BFH-772]
T/C [6]: 0.73
